We go through 31 compounds from ChEMBL document CHEMBL2440007, “Design, synthesis and biological evaluation of N2,N4-disubstituted-1,1,3-trioxo-2H,4H-pyrrolo[1,2-b][1,2,4,6]thiatriazine derivatives as HIV-1 NNRTIs” (Bioorg Med Chem, 2013).

Data set [1] in a line: Selectivity index, ratio of CC50 for human MT4 cells to EC50 for HIV-2 ROD infected in human MT4 cells. The format is toxicity, cell-based. As to conditions: read-out: Ratio CC50/EC50. The method in brief:
(§1)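 Ratio CC50/EC50. Both values come from MTT viability of MT-4 cells read 5 days after infection with HIV-1 IIIB or HIV-2 ROD, or after mock infection for CC50.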

For data set [2], the system named is Human immunodeficiency virus 2. As to the kind of experiment: Antiviral activity against HIV2 ROD infected in human MT4 cells assessed as protection against viral-induced cytotoxicity after 5 days by MTT assay. Type of data set: functional, organism-based. The conditions noted are these: Human immunodeficiency virus 2, ISOLATE ROD, MT4, 120 h. The gist of the method:
(§2)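 MT-4 cells were infected with HIV-1 IIIB or HIV-2 ROD stock at 100–300 CCID50 and exposed to serial fivefold compound dilutions, with untreated virus-infected and mock-infected controls. Cell viability was read by MTT after 5 days.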
A general note: Formazan colour is commonly taken as a measure of viable cells.

Data set [3] is described as follows: Selectivity index, ratio of CC50 for human MT4 cells to EC50 for HIV-1 3B infected in human MT4 cells. The format is toxicity, cell-based. The conditions noted are these: read-out: Ratio CC50/EC50. The method in brief: as §1
A short description of data set [4]: Cytotoxicity against human MT4 cells after 5 days by MTT assay. The format is cell-based. The method in brief:
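Mock-infected MT-4 cells (6 × 10⁵ cells/mL) were exposed to serial fivefold compound dilutions. Viability was measured by MTT after 5 days.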

The test system of data set [5] is Human immunodeficiency virus 1. Nature of the data set: Antiviral activity against HIV1 3B infected in human MT4 cells assessed as protection against viral-induced cytotoxicity after 5 days by MTT assay. The conditions noted are these: Human immunodeficiency virus 1, 3B, MT4, 120 h. The format is functional, organism-based. The method in brief: as §2
The target of data set [6] is Human immunodeficiency virus type 1 reverse transcriptase (Human immunodeficiency virus 1, UniProt Q72547). Nature of the data set: Inhibition of HIV1 reverse transcriptase assessed as inhibition of biotinylated dUTP incorporation after 1 hr by ELISA. The gist of the method:
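Kit-based colorimetric ELISA. HIV-1 RT was incubated with template and DIG-dUTP, biotin-dUTP and dTTP, with or without inhibitor, for 1 h at 37 °C. Product was captured on streptavidin plates for 1 h at 37 °C, then anti-DIG-POD for 1 h at 37 °C, and ABTS was developed at 25 °C. A405 was read and percent inhibition calculated.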
In general terms: ELISA stands for enzyme-linked immunosorbent assay.

Data set [7] has as its system Human immunodeficiency virus 1. Nature of the data set: Antiviral activity against HIV1. Type of data set: functional, organism-based.

pEC50, pIC50: −log10 of the molar value.

The term pEC50 denotes the negative decadic logarithm of the EC50, by convention in mol/L. As usually defined, the CC50 is the concentration giving 50% cytotoxicity. The low end stands for greater toxicity to the cells, the high end for lower toxicity to the cells. `CC(C)=CCN1C(=O)N(Cc2ccccc2)S(=O)(=O)n2cccc21`: the selectivity ratio in data set [1] was under 1; in data set [3], 9. Moreover, the values for the negative logarithm of the EC50 (pEC50) in data set [2] and in data set [5] were under 3.65 and 4.60, respectively. The same compound showed a CC50 at 120 h in data set [4] of 226 µM.

As for `Nc1ccn([C@H]2CC[C@@H](CO)O2)c(=O)n1` [ZALCITABINE], in data set [3], the selectivity ratio is over 68. For the same compound, the CC50 at 120 h in data set [4] is over 95 µM.

As usually defined, the pIC50 is −log10 of the IC50, conventionally taken in molar units. As to `N#Cc1ccccc1CN1C(=O)N(Cc2cccc(F)c2)S(=O)(=O)n2cccc21`, the pIC50 in data set [6] is 4.23. For the same compound, the selectivity ratio in data set [1] was 1; in data set [3] it was over 55. Besides, the pEC50 in data set [2] was under 3.52; in data set [5] it was 5.25. Further, the cytotoxic concentration (CC50) at 120 h in data set [4] was over 305 µM.

In the case of `N#CCN1C(=O)N(Cc2ccccc2)S(=O)(=O)c2cscc21`, the selectivity ratio in data set [3] stood at 559. Moreover, the CC50 at 120 h in data set [4] was determined as 503 µM.

As to `O=C1N(Cc2ccccc2Cl)c2cccn2S(=O)(=O)N1Cc1cccc(Br)c1`, the selectivity ratio is 1 in data set [1] and over 14 in data set [3]. Besides, the values for the pEC50 in data set [2] and in data set [5] were under 3.59 and 4.74, respectively. The CC50 at 120 h in data set [4] is over 260 µM.

As to `N#CCN1C(=O)N(Cc2cccc(F)c2)S(=O)(=O)n2cccc21`, the selectivity ratio in data set [1] is under 1; in data set [3], 5. In addition, the figures for the pEC50 in data set [2] and in data set [5] were under 3.73 and 4.47, respectively. The CC50 at 120 h in data set [4] came to 172 µM.

In data set [7], `Cn1ncc2c1N(Cc1ccccc1Cl)S(=O)(=O)N(Cc1ccccc1)C2=O` had a negative logarithm of the EC50 (pEC50) of under 4.70.

As to `O=C1N(Cc2ccccc2Br)c2cccn2S(=O)(=O)N1Cc1ccccc1`, the results for the selectivity ratio in data set [1] and in data set [3] were under 1 and 8, respectively. In addition, the pEC50 in data set [2] is under 3.65; in data set [5], 4.52. The compound also yielded a 50% cytotoxic concentration (CC50) at 120 h in data set [4] of 226 µM.

In the case of `O=C1N(Cc2ccc(Cl)cc2Cl)c2cccn2S(=O)(=O)N1Cc1cccc(Cl)c1`, the selectivity ratio in data set [1] is 1; in data set [3] it was under 1. The pEC50 is under 3.58 in data set [2] and under 3.60 in data set [5]. This compound also registered a cytotoxic concentration (CC50) at 120 h in data set [4] of 251 µM.

Take `O=C1N(Cc2cccc(Cl)c2)c2cccn2S(=O)(=O)N1Cc1cccc(F)c1`: the selectivity ratio in data set [1] is under 1; in data set [3], 29. Also, the negative logarithm of the EC50 (pEC50) in data set [2] is under 3.67; in data set [5], 5.14. In data set [4], the CC50 at 120 h was determined as 208 µM.

For `Cc1ccc(CN2C(=O)N(Cc3ccccc3)S(=O)(=O)n3cccc32)cc1`, the selectivity ratio in data set [1] and in data set [3] was under 1 throughout. The pEC50 in data set [2] and in data set [5] was under 3.62 in each case. In data set [4], this compound gave a CC50 at 120 h of 241 µM.

Turning to `Cc1ccnc2c1NC(=O)c1cccnc1N2C1CC1` [NEVIRAPINE], the 50% cytotoxic concentration (CC50) at 120 h in data set [4] is over 15 µM.

Regarding `C=CCN1C(=O)N(Cc2ccccc2)S(=O)(=O)n2cccc21`, the selectivity ratio in data set [1] was under 1; in data set [3], over 1. For the same compound, the pEC50 in data set [2] and in data set [5] was under 3.10 in each case. For the same compound, the 50% cytotoxic concentration (CC50) at 120 h in data set [4] is over 802 µM.

Regarding `O=C1N(Cc2ccccc2Cl)c2cscc2S(=O)(=O)N1Cc1ccccc1`, the selectivity ratio in data set [3] was over 119. The compound also gave a CC50 at 120 h in data set [4] of over 119 µM. Besides, the pEC50 in data set [7] was 8.00.

In data set [7], `Cn1ncc2c1S(=O)(=O)N(Cc1ccccc1)C(=O)N2Cc1ccccc1Cl` had a negative logarithm of the EC50 (pEC50) of under 3.52.

Take `O=C1N(Cc2ccccc2)c2cccn2S(=O)(=O)N1Cc1cccc(F)c1`: the selectivity ratio in data set [1] was found to be 1; in data set [3], 6. For the same compound, the negative-log EC50 (pEC50) is under 3.49 in data set [2] and 4.28 in data set [5]. The compound further registered a CC50 at 120 h in data set [4] of 288 µM.

In the case of `N#Cc1ccccc1CN1C(=O)N(Cc2ccccc2)S(=O)(=O)n2cccc21`, the pIC50 in data set [6] was 4.24. Also, the selectivity ratio in data set [1] was 1; in data set [3], over 63. In addition, the results for the pEC50 in data set [2] and in data set [5] were under 3.50 and 5.29, respectively. The compound also gave a CC50 at 120 h in data set [4] of over 318 µM.

For `N#Cc1ccccc1CN1C(=O)N(Cc2cccc(Cl)c2)S(=O)(=O)n2cccc21`, the figures for the selectivity ratio in data set [1] and in data set [3] were 1 and over 33, respectively. Also, the negative logarithm of the EC50 (pEC50) was under 3.53 in data set [2] and 5.05 in data set [5]. The same compound displayed a CC50 at 120 h in data set [4] of over 293 µM.

For the compound `O=C1N(Cc2cccc(Cl)c2)c2cccn2S(=O)(=O)N1Cc1ccccc1`, the selectivity ratio in data set [1] was under 1; in data set [3], 5. The pEC50 was under 3.62 in data set [2] and 4.40 in data set [5]. In data set [4], this compound had a CC50 at 120 h of 196 µM.

Take `O=C1N(Cc2ccc(F)cc2)c2cccn2S(=O)(=O)N1Cc1ccccc1`: the selectivity ratio in data set [1] and in data set [3] was under 1 each time. In addition, the negative logarithm of the EC50 (pEC50) in data set [2] is under 3.82; in data set [5], under 3.72. For the same compound, half-maximal cytotoxicity in data set [4] (CC50 at 120 h) was put at 150 µM.

Consider `O=C1N(Cc2ccc(Cl)cc2Cl)c2cccn2S(=O)(=O)N1Cc1cccc(Br)c1`, for which the selectivity ratio in data set [1] came out at 1. Also, the pEC50 in data set [2] and in data set [5] was under 3.61 in each case. This compound displayed a CC50 at 120 h in data set [4] of over 243 µM.

With `O=C1N(Cc2ccccc2)c2cccn2S(=O)(=O)N1Cc1ccccc1`, the selectivity ratio is under 1 in data set [1] and 5 in data set [3]. Also, the values for the pEC50 in data set [2] and in data set [5] were under 3.57 and 4.37, respectively. The same compound yielded a CC50 at 120 h in data set [4] of 196 µM.

`N#Cc1cccc(CN2C(=O)N(Cc3ccccc3)S(=O)(=O)n3cccc32)c1`: the selectivity ratio in data set [1] is 1; in data set [3], over 49. In addition, the negative-log EC50 (pEC50) in data set [2] is under 3.50; in data set [5] it was 5.19. For the same compound, the cytotoxic concentration (CC50) at 120 h in data set [4] was over 318 µM.

For the compound `N#CCN1C(=O)N(Cc2ccccc2)S(=O)(=O)n2cccc21`, the selectivity ratio in data set [1] and in data set [3] was under 1 each time. The negative-log EC50 (pEC50) in data set [2] is under 3.74; in data set [5], under 3.73. The compound further came in with a cytotoxic concentration (CC50) at 120 h in data set [4] of 180 µM.

For the compound `Nc1ccn([C@@H]2CS[C@H](CO)O2)c(=O)n1` [LAMIVUDINE], the selectivity ratio is over 15 in data set [1] and over 47 in data set [3]. Moreover, the pEC50 in data set [2] is 5.23; in data set [5], 5.74. In addition, the CC50 at 120 h in data set [4] was over 87 µM.

Regarding `O=C1N(C/C=C/c2ccccc2)c2cccn2S(=O)(=O)N1Cc1ccccc1`, the selectivity ratio in data set [1] turned out to be 1. Moreover, the pEC50 in data set [2] and in data set [5] was under 3.50 in each case. For the same compound, in data set [4], the CC50 at 120 h was over 318 µM.

Consider `O=C1N(Cc2ccccc2Cl)c2cccn2S(=O)(=O)N1Cc1ccccc1`, for which the selectivity ratio turned out to be 1 in data set [1] and 12 in data set [3]. Besides, the negative-log EC50 (pEC50) was under 3.51 in data set [2] and 4.64 in data set [5]. Moreover, the half-maximal cytotoxic concentration (CC50) at 120 h in data set [4] is 291 µM.

Consider `O=C1N(Cc2ccc(Cl)cc2Cl)c2cccn2S(=O)(=O)N1Cc1cccc(F)c1`, for which the values for the selectivity ratio in data set [1] and in data set [3] were 1 and under 1, respectively. Further, the pEC50 in data set [2] was under 3.56; in data set [5], under 3.60. Also, in data set [4], the 50% cytotoxic concentration (CC50) at 120 h was 249 µM.

Consider `O=C1N(Cc2ccc(Cl)cc2Cl)c2cccn2S(=O)(=O)N1Cc1ccccc1`, for which the selectivity ratio in data set [1] and in data set [3] was under 1 each time. Besides, the negative-log EC50 (pEC50) in data set [2] is under 3.56; in data set [5], under 3.66. In addition, in data set [4], the CC50 at 120 h turned out to be 218 µM.

As for `O=C1N(Cc2ccccc2Cl)c2cccn2S(=O)(=O)N1Cc1cccc(F)c1`, the selectivity ratio was under 1 in data set [1] and 21 in data set [3]. For the same compound, the pEC50 in data set [2] is under 3.58; in data set [5], 4.96. Also, half-maximal cytotoxicity in data set [4] (CC50 at 120 h) was put at 231 µM.

With `O=C1N(Cc2ccccc2Br)c2cccn2S(=O)(=O)N1Cc1cccc(F)c1`, the selectivity ratio in data set [1] is 1; in data set [3] it was over 9. In addition, the pEC50 in data set [2] was under 3.57; in data set [5] it was 4.54. Also, in data set [4], the 50% cytotoxic concentration (CC50) at 120 h is over 269 µM.
